Test results taken from ChEMBL document CHEMBL1139390, “Synthesis and biological studies of different duocarmycin based glycosidic prodrugs for their use in the antibody-directed enzyme prodrug therapy” (J Med Chem, 2009).
pIC50: −log10 of the molar value.

Tests used:
A549 [1] = test: Cytotoxicity against human A549 cells after 24 hrs in presence of cleaving enzyme by HTCFA; type: functional, cell-based; conditions: A549, 24 h
How it was run: (§1)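 Clonogenic (HTCFA) assay on adherent A549 cells seeded in triplicate at 10^2–10^5 cells per well; after 24 h, medium replaced by serum-free UltraCulture and cells exposed 24 h to 6–8 concentrations from fresh DMSO solutions (final DMSO 1%).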

A549 [2] = test: Ratio of IC50 for human A549 cells to IC50 for human A549 cells in presence of cleaving enzyme; type: functional
How it was run: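 QIC50 is the IC50 of the prodrug alone divided by its IC50 with the cleaving glycosidase present. Both values come from the 24 h exposure A549 clonogenic assay with 9–10 days of outgrowth and methylene blue colony counts.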

A549 [3] = test: Cytotoxicity against human A549 cells after 24 hrs by HTCFA; type: functional, cell-based; conditions: A549, 24 h; how it was run: as §1
[4] = Stability in ultraculture medium after 24 hrs by HPLC-MS; type: physicochemical; conditions: read-out: Stability
How it was run: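 Compound held in UltraCulture medium at 37 °C for 24 h. The fraction remaining was quantified by HPLC-MS peak area (AUC) on a C12 reversed-phase column.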

C[C@@H](Cl)[C@@H]1CN(C(=O)c2cc3cc(OCCN(C)C)ccc3[nH]2)c2cc(O[C@@H]3O[C@H](CO)[C@H](O)[C@H](O)[C@H]3O)c3ccccc3c21
pIC50 (A549 [1]): 9.10
Ratio IC50 (A549 [2]): 4800
pIC50 (A549 [3]): 5.44
remaining at 24 h [4]: 27%

C[C@@H](Cl)[C@@H]1CN(C(=O)c2cc3cc(OCCN(C)C)ccc3[nH]2)c2cc(O)c3ccccc3c21
pIC50 (A549 [3]): 9.12

C[C@H]1[C@@H]2CN(C(=O)c3cc4cc(OCCN(C)C)ccc4[nH]3)C3=CC(=O)c4ccccc4[C@@]312
pIC50 (A549 [3]): 9.12
